According to ChEMBL document CHEMBL4024770, “Augmentation of Anticancer Drug Efficacy in Murine Hepatocellular Carcinoma Cells by a Peripherally Acting Competitive N-Methyl-d-aspartate (NMDA) Receptor Antagonist” (J Med Chem, 2017):
Active and inactive are the calls of the source. The rule behind the calls is not given here.

Assays:
[1] = target: Glutamate receptor ionotropic, kainate 3 (Rattus norvegicus, UniProt P42264); test: Displacement of [3H]-KA from recombinant homomeric rat GluK3a receptor expressed in baculovirus infected Sf9 insect cell membranes by scintillation counting method
Glutamate receptor ionotropic, kainate 3, sequence (P42264 whole entry): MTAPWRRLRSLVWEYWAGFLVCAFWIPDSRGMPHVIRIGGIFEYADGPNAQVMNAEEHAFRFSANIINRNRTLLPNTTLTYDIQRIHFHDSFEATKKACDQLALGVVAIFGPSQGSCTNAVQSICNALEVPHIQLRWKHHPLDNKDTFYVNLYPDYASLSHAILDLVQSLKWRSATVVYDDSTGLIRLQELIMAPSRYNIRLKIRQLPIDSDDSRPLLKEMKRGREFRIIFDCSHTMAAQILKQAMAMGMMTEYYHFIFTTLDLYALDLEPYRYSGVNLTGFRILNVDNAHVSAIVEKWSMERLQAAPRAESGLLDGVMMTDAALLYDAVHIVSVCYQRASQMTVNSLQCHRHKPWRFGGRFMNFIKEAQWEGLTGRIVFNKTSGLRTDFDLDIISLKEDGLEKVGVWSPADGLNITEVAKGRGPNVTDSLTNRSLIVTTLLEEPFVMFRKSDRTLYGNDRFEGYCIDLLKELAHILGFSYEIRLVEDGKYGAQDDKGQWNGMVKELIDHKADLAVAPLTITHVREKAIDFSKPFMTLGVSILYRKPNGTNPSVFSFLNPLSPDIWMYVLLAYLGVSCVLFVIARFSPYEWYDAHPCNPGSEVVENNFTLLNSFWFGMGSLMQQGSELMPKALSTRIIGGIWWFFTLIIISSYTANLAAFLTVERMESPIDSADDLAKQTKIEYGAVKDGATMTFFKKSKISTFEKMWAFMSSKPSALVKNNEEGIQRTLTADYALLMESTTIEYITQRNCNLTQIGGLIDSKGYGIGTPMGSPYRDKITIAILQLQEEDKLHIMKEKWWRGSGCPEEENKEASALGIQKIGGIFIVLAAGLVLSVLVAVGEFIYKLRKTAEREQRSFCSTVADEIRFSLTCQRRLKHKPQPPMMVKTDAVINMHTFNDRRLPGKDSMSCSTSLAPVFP

[2] = Displacement of [3H]-AMPA from AMPA receptor in Sprague-Dawley rat brain synaptosomes after 30 mins by scintillation counting method; assay type: subcellular
[3] = Displacement of [3H]-KA from KA receptor in Sprague-Dawley rat brain synaptosomes after 60 mins by scintillation counting method; assay type: subcellular
[4] = target: Glutamate NMDA receptor; Grin1/Grin2a (Rattus norvegicus, UniProt P35439+Q00959); test: Antagonist activity at recombinant rat GluN1a/GluN2A expressed in Xenopus laevis oocytes assessed as inhibition of glycine/glutamate-mediated current responses by two-electrode voltage clamp method; assay type: cell-based
Glutamate NMDA receptor; Grin1/Grin2a, sequence (Q00959 whole entry, other chains not shown): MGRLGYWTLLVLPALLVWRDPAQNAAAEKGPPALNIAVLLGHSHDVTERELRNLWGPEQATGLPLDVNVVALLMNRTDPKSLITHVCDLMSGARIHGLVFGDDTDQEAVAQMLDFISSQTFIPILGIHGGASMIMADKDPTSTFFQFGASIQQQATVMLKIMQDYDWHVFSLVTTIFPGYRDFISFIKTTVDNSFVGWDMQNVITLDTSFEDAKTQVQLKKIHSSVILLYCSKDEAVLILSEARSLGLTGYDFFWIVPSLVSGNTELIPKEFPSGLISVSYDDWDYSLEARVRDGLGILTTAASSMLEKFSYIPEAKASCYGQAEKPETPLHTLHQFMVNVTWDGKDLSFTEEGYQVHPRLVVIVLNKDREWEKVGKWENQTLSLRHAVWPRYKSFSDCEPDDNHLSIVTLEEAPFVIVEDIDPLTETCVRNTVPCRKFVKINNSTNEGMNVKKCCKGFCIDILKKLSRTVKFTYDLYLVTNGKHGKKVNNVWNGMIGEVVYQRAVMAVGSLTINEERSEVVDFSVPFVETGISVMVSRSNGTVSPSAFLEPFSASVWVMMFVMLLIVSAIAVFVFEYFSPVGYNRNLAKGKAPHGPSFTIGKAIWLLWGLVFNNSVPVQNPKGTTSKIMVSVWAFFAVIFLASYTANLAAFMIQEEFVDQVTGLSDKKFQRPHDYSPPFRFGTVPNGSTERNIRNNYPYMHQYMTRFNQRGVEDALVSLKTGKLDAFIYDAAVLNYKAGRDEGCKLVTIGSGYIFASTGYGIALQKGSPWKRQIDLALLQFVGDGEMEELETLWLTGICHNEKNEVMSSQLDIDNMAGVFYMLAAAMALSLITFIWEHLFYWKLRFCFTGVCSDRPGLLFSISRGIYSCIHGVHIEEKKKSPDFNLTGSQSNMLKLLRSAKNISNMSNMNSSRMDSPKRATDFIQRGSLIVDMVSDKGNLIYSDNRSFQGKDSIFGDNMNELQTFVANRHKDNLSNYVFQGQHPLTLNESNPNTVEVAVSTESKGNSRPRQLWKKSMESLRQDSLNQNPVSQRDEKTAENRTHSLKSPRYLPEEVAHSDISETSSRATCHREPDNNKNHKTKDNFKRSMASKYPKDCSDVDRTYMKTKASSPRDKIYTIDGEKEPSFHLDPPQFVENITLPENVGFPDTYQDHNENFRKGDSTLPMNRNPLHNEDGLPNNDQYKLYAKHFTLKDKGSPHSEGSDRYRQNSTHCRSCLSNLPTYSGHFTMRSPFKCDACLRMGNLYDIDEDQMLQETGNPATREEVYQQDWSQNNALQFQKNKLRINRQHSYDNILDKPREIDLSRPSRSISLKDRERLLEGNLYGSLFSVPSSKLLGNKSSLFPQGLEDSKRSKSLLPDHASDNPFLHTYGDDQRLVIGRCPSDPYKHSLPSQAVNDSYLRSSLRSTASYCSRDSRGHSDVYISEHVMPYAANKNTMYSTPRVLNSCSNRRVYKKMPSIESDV
Outline: (§1)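 Xenopus oocytes were injected with rat GluN1 and GluN2A–D cRNA (1:2) and recorded 2–6 days later by TEVC at room temperature, −40 mV, in Ba2+-containing recording solution, pH 7.4. Currents were evoked by 100 μM glycine plus glutamate at 2–3× EC50: 10 μM for GluN2A, 3 μM for GluN2B and GluN2C, 1 μM for GluN2D. IC50 from Hill fits per oocyte; Ki estimated.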

[5] = target: Glutamate NMDA receptor; Grin1/Grin2b (Rattus norvegicus, UniProt P35439+Q00960); test: Antagonist activity at recombinant rat GluN1a/GluN2B expressed in Xenopus laevis oocytes assessed as inhibition of glycine/glutamate-mediated current responses by two-electrode voltage clamp method; assay type: cell-based; outline: as §1
Glutamate NMDA receptor; Grin1/Grin2b, sequence (Q00960 whole entry, other chains not shown): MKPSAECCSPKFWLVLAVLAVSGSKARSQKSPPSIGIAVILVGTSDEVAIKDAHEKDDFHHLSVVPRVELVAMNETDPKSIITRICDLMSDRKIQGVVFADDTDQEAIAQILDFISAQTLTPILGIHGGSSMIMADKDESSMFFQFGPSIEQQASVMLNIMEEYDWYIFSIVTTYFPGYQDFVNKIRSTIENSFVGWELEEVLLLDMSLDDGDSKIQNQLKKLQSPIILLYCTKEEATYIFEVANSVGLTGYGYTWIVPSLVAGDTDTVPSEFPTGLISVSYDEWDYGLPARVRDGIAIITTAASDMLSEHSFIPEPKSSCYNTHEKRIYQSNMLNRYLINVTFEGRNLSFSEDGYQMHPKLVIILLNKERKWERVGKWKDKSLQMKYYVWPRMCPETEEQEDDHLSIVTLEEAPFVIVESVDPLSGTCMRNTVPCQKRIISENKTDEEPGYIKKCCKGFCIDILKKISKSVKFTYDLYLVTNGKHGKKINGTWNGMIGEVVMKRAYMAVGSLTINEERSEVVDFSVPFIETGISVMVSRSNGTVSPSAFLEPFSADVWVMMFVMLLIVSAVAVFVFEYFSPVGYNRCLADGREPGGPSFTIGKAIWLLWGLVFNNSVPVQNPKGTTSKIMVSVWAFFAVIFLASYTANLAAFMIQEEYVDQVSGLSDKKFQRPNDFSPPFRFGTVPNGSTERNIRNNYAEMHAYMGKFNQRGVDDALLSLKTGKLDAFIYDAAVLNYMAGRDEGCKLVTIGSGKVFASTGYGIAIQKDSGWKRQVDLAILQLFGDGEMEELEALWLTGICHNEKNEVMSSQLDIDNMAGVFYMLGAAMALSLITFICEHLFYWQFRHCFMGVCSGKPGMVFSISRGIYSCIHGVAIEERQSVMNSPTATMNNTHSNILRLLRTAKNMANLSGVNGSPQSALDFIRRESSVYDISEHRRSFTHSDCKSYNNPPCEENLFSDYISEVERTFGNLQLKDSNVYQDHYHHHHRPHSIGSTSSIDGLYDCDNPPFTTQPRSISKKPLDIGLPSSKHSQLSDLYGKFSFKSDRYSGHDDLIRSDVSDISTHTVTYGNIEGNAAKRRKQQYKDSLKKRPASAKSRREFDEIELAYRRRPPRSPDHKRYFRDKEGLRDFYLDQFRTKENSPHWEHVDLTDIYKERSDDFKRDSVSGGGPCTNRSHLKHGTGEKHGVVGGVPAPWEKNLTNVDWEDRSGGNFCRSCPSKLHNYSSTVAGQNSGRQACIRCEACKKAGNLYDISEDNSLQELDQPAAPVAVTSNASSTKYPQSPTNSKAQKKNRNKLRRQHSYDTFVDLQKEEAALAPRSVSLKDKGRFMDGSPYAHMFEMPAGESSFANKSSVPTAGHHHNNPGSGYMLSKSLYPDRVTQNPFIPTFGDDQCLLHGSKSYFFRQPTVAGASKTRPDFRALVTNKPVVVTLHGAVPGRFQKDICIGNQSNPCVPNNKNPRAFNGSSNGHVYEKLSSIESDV

[6] = target: Glutamate NMDA receptor; Grin1/Grin2c (Rattus norvegicus, UniProt P35439+Q00961); test: Antagonist activity at recombinant rat GluN1a/GluN2C expressed in Xenopus laevis oocytes assessed as inhibition of glycine/glutamate-mediated current responses by two-electrode voltage clamp method; assay type: cell-based; outline: as §1
Glutamate NMDA receptor; Grin1/Grin2c, sequence (Q00961 whole entry, other chains not shown): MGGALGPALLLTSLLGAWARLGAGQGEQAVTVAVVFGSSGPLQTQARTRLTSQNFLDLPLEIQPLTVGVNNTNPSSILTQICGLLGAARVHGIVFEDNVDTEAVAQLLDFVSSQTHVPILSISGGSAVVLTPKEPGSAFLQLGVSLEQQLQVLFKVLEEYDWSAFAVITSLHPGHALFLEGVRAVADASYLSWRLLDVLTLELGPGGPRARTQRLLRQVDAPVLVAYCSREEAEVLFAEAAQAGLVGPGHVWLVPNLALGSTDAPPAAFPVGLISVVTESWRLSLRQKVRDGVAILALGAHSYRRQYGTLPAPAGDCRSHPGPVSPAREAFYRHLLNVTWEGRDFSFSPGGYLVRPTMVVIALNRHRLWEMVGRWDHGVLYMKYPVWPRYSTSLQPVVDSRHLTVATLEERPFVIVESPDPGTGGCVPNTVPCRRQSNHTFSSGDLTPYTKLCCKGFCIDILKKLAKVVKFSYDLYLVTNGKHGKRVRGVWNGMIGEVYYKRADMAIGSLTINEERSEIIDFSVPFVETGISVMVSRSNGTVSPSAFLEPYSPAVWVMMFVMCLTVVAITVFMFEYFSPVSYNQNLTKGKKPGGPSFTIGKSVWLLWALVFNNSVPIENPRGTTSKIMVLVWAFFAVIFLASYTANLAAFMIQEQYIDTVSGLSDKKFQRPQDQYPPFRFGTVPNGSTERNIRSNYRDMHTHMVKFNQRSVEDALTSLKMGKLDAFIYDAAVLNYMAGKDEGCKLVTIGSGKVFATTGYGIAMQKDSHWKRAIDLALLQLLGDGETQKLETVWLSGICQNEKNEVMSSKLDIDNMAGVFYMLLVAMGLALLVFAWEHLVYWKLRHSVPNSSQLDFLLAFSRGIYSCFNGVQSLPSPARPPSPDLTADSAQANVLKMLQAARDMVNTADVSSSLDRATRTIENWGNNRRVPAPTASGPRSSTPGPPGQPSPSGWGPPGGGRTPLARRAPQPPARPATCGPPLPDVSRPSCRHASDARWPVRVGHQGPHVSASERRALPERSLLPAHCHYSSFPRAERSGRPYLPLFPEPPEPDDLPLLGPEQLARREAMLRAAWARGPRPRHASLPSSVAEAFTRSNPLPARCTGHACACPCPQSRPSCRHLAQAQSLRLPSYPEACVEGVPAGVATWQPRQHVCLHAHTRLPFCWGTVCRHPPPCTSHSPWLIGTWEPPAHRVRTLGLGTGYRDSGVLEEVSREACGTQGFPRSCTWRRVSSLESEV

[7] = test system: Plasma; test: AUC (0 to 240 mins) in mouse plasma at 10 mg/kg, ip administered as bolus dose by LC-MS/MS analysis; assay type: ADME, organism-based; design: time < 4 hr, dose 10 mg/kg, route intraperitoneal; details: in vivo, 4 h
Outline: (§2)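 Adult male mice (25 ± 5 g) given a single 10 mg/kg i.p. bolus, prepared as a 5.0 mM solution in 0.9% NaCl. Animals were decapitated at five time points between 10 and 240 min. Plasma was precipitated with acetonitrile containing internal standard. Brain and liver were homogenized in water (1:3) and precipitated the same way. Analysis by LC-MS/MS, with AUC0–240, Cmax, tmax, t½β and liver/plasma ratio derived from the concentration-time data.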

[8] = test system: Plasma; test: Cmax in mouse plasma at 10 mg/kg, ip administered as bolus dose by LC-MS/MS analysis; assay type: ADME, organism-based; design: dose 10 mg/kg, route intraperitoneal; details: in vivo; outline: as §2
[9] = test system: Plasma; test: Elimination half life in mouse plasma at 10 mg/kg, ip administered as bolus dose by LC-MS/MS analysis; assay type: ADME, organism-based; details: in vivo; outline: as §2
[10] = test system: Liver; test: Tmax in mouse liver at 10 mg/kg, ip administered as bolus dose by LC-MS/MS analysis; assay type: ADME, organism-based; details: in vivo; outline: as §2
[11] = test system: Brain; test: Tmax in mouse brain at 10 mg/kg, ip administered as bolus dose by LC-MS/MS analysis; assay type: ADME, organism-based; details: in vivo; outline: as §2
[12] = Liver to plasma partition coefficient in mouse at 10 mg/kg, ip administered as bolus dose by LC-MS/MS analysis; assay type: ADME, organism-based; details: other tissue; outline: as §2
[13] = test system: Brain; test: Drug uptake in mouse brain at 10 mg/kg, ip administered as bolus dose measured at 60 mins by LC-MS/MS analysis; assay type: ADME, organism-based; details: in vivo, 1 h; outline: as §2
[14] = species on record: Mus musculus; test: Antagonist activity at NMDA receptor in Nras driven p53 deficient mouse HCC cell membranes assessed as inhibition of NMDA-induced intracellular Ca2+ transients at 25 to 40 uM […] by fluo-4AM dye-based fluorescence assay
Outline: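 Mouse HCC cells were loaded with Fluo-4-AM (5 μM, 45 min), then washed out for 20 min in HEPES-buffered saline, pH 7.4. Ca2+ transients were evoked by 15 s applications of 150 μM NMDA via fast perfusion. This was done alone or with antagonist at 25 or […] μM, imaged at 495 nm excitation. Data were scored as % responding, mean ± SEM, n=5.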

[15] = species on record: Mus musculus; test: Antagonist activity at NMDA receptor in Nras driven p53 deficient mouse HCC cell membranes assessed as PGE2 levels at 10 uM after 24 hrs by LC-MS/MS method relative to control; design: scale not given: the % may be the effect or the level left
Outline: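 Mouse Nras-driven p53−/− HCC cells in DMEM with 2 mM L-glutamine, 10% heat-inactivated FBS and penicillin/streptomycin. Cells incubated 24 h with or without antagonist, either without LPS or with 2.5 μg/mL LPS in the growth medium. Cells washed three times with ice-cold HBSS and lysed in acetonitrile on ice. PGE₂ in lysates measured by LC-MS/MS (LLOQ 1 nM) and expressed as % of control; n=3.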

[16] = species on record: Mus musculus; test: Antagonist activity at NMDA receptor in Nras driven p53 deficient mouse HCC cell membranes assessed as Abcg2 protein expression levels at 10 uM by […] analysis relative to control; design: scale not given: the % may be the effect or the level left
Outline: (§3)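 Mouse Nras-driven p53−/− HCC cells in DMEM with 10% FBS, exposed 48 h with or without 10 μM antagonist, washed, pelleted and snap-frozen. Crude membrane fraction isolated. 50 μg protein reduced, alkylated, precipitated, then Lys-C digested (3 h, rt) and trypsin digested (1:100, 37°C, 16 h). One unique peptide per transporter quantified by multiplexed SRM/MRM LC-MS/MS against stable isotope-labelled standards. Unpaired two-tailed t-test versus control, n=4.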

[17] = species on record: Mus musculus; test: Antagonist activity at NMDA receptor in Nras driven p53 deficient mouse HCC cell membranes assessed as Abcc4 protein expression levels at 10 uM by […] analysis relative to control; design: scale not given: the % may be the effect or the level left; outline: as §3
[18] = species on record: Mus musculus; test: (§4) Antagonist activity at NMDA receptor in Nras driven p53 deficient mouse HCC cell membranes assessed as decrease in Abcb1 protein expression levels by measuring [3H]-digoxin accumulation at 10 uM preincubated for 24 hrs followed by compound wash out and addition of [3H]-digoxin measured after 30 mins by scintillation counting method relative to control; design: scale not given: the % may be the effect or the level left
Outline: (§5)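 Nras p53−/− HCC cells (1 × 10⁵/well) were pretreated 24 h with or without 10 μM. They were then washed 3× in warm HBSS (choline chloride, pH 7.4) and incubated at 37 °C with probe in HBSS. Incubation was 30 min for [3H]-digoxin, 20 μM fluorescein or 10 μM sorafenib, and 5 min for [14C]-L-leucine or [14C]-D-glucose. Cells were washed ice-cold and lysed in 0.1 M NaOH. Read-out was scintillation, fluorescence or LC-MS/MS, normalized to protein.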

[19] = species on record: Mus musculus; test: as §4, with “Abcc1 to 5” for “Abcb1”, “fluorescein” for “[3H]-digoxin”, “fluorescence assay” for “scintillation counting method”; design: scale not given: the % may be the effect or the level left; outline: as §5
[20] = species on record: Mus musculus; test: Antagonist activity at NMDA receptor in Nras driven p53 deficient mouse HCC cell membranes assessed as potentiation of 10 uM sorafenib-mediated antiproliferative activity by measuring cell viability at 100 uM after 72 hrs by resazurin assay (reference value: […] +/- […]%)

Cl.O=C(O)c1cc([C@H]2CCN[C@@H]2C(=O)O)ccc1Cl
Ki [1]: 131 µM
IC50 [2]: > 100 µM
IC50 [3]: > 100 µM
IC50 [4]: 15 µM
Ki [4]: 4.7 µM
IC50 [5]: 29 µM
Ki [5]: 10 µM
IC50 [6]: 110 µM
Ki [6]: 24 µM
AUC [7]: 3020 nmol·min/g
Cmax [8]: 43.4 nmol/g
beta t1/2 [9]: 30 min
Tmax [10]: 30 min
Tmax [11]: 30 min
Kp [12]: 0.19
Drug uptake [13]: 0.1 nmol/g
inhibition [14]: Active
Activity [15]: 68%
Activity [16]: 34%
Activity [17]: 14%
Activity [18]: 149%
Activity [19]: 201%
Activity [20]: 24%
